Many of the other results were omitted from the sample, so hits are more common in it than they were.
DTT redox prof – compounds producing H2O2 with reducing agent – biochemical, NIH compound library profiling, artefact control for MLSCN library redox annotation, primary screen; DTT-dependent redox cycling H2O2, phenol red/HRP absorbance; 100% = 100 µM peroxide control, 0% = buffer; activation, % at 10 µM; 200,000 tested, 0.03% active; AID 878;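 active means activation of at least 50% relative to the plate's high and low controls in the primary single-dose screen; inactive means activation below 50%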;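 further: compound incubated with DTT at 0.8 mM final as the reducing agent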
G6PDH counter – inhibits Leuconostoc G6PDH, flagging false hits in G6PDH-based assays; Purified L. mesenteroides G6PDH, diaphorase/resazurin coupled fluorescence, 45 min; inhibition, % at 5 µM; 200,000 tested, 0.12% active
PfGluPho inh – PfG6PD (Plasmodium falciparum) enzyme inhibition | PfGluPho enzyme, NADPH resazurin-diaphorase fluorescence | inhibition, % at 20 µM | 350,000 tested, 0.78% active;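 active means inhibition reaching at least a set limit at 20 µM in the primary screen, cut at about 59% in these data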
Diaphorase act – counter-screen for diaphorase-based assays: diaphorase activators and chemical reducers | Diaphorase/resazurin coupled assay, resorufin fluorescence, 16 min; active compounds read high; 1 = vehicle wells, 0 = NADH-free wells | activation factor at 20 µM | 190,000 tested, 0.005% active;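 active means diaphorase activity raised at least twofold by the compound at 20 µM; inactive means activation factor below 2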
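test system = bacterial diaphorase enzyme (C. kluyveri) | quantity = enzyme 0.07 U/mL final | reagent = NADH substrate 0.114 mM plus resazurin dye 0.1 mM, final | incubation = 16 min enzyme reaction, ambient temperature | buffer or medium = HEPES pH 7.4 buffer with MgCl2 and Tween 20 | signal = fluorescence of resorufin, 544 nm excitation, 590 nm emission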
Diaph inh CS – counter-screen for diaphorase-based assays: diaphorase inhibitors and chemical oxidizers | diaphorase resazurin-to-resorufin fluorescence, NADH, 16 min; bacterial (C. kluyveri) enzyme, not human | inhibition, % at 20 µM | 190,000 tested, 0.69% active | AID 1217;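 active means primary screen inhibition at 20 µM above a set limit, cut at about 50% in these data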
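Assay system: diaphorase enzyme from Clostridium kluyveri; Input: enzyme working solution with 0.14 U/mL diaphorase; Timing: 16 min at room temperature; Technique: resorufin fluorescence, excitation 544 nm, emission 590 nm; Benchmarks: positive control minus NADH, DMSO neutral control.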
Lmaj promast – Leishmania major promastigote growth inhibition; Leishmania major promastigotes, resazurin fluorescence viability; 200,000 tested, 9% active; AID 1063; inhibition, % at 10 µM;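 further: promastigotes grown with compound for 44 hours at 28 °C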
Of the large screens only hits and unclear results are named; the others gave an inactive call. Unless noted, no stated cut-off is given here; in the data, active means inhibition above about 50%; inactive means the rest.

CCS(=O)(=O)N1CCN(CC2CC3C=CC2C3)CC1 (stereo not drawn)	Lmaj promast 93
COc1ccc(Nc2nnc(-c3ccc(N4CCOCC4)c([N+](=O)[O-])c3)c3ccccc23)cc1	Lmaj promast 56.9
CC(=O)Nc1ccc(S(=O)(=O)N(C)CC(=O)OCC(=O)N2CC(C)OC(C)C2)cc1 (stereo not drawn)	none (no result: DTT redox prof, G6PDH counter, Diaphorase act, Diaph inh CS, Lmaj promast)
CC(C)C1CC(CCNCc2ccc(N(C)C)cc2)(c2ccccc2)CCO1 (stereo not drawn)	Lmaj promast 98
COc1ccc(NC2CC(=O)N(C(C)C)C2=O)cc1 (stereo not drawn)	none
Cc1cccc(-n2cc(-c3ccccc3)c3c(NN4CCOCC4)ncnc32)c1	Lmaj promast 63
COc1cccc2c1cc1c(=O)n(CC(=O)N3CCC(C)CC3)nc(C)n12	none (no result: DTT redox prof, G6PDH counter, Diaphorase act, Diaph inh CS, Lmaj promast)
CSc1cc(SC)ncn1	none (no result: DTT redox prof, G6PDH counter, Diaphorase act, Diaph inh CS, Lmaj promast)
COc1ccc(C(=O)N2CCN(C3CCC(c4ccccc4)CC3)CC2)cc1OC (stereo not drawn)	Lmaj promast 88
Cc1cccc(NC(=O)CN(CC2CCCO2)C(=O)c2oc3ccccc3c2C)c1C (stereo not drawn)	none (no result: DTT redox prof, G6PDH counter, Diaphorase act, Diaph inh CS, Lmaj promast)
O=C(Nc1ccccc1)Nc1ccc(Br)c(Cl)c1	none
O=C(O)COc1cnc2ccccc2n1	none
O=C(NCCSCc1ccc(Cl)cc1Cl)c1ccc(CN2CCOCC2)cc1	Lmaj promast 89.4
O=C(Nc1ccc(C(=O)N2CCN(c3ccccc3)CC2)cc1)C1=CSCCO1	none (no result: DTT redox prof, G6PDH counter, Diaphorase act, Diaph inh CS, Lmaj promast)
COc1ccccc1Nc1nc(-c2sc(NC(=O)c3ccccc3)nc2C)cs1	Lmaj promast 81
N#Cc1sc2nc(-c3ccccc3)cc(-c3ccco3)c2c1N	Diaph inh CS 62
CCOc1ccc(/C=N/NC(=O)c2[nH]ncc2Br)c(O)c1	Lmaj promast 98.6
CC(C)C[C@@]12C(=O)N(c3cccc(Cl)c3)C(=O)N1[C@H](c1ccc(Cl)cc1)[C@@H]1C(=O)N(C3CCCCC3)C(=O)[C@@H]12	none (no result: DTT redox prof, G6PDH counter, Diaphorase act, Diaph inh CS, Lmaj promast)
COc1ccc(C(c2nnnn2C2CCCC2)N2CCc3ccccc3C2)cc1OC (stereo not drawn)	Lmaj promast 60
Cc1ccccc1NC(=O)c1c(C)[nH]c(=S)c(C#N)c1-c1ccco1	none
COc1cccc(-c2nc(-c3ccc4c(c3)-c3ccccc3S4(=O)=O)c(-c3ccccc3)[nH]2)c1OC	Lmaj promast 57
C/C(=N\NC(=O)c1ccc(Cn2cc(Br)cn2)o1)c1cccc(NC(=O)C(C)C)c1	Lmaj promast 89.6
Oc1ccc(/C=N/NC(=S)NCCN2CCOCC2)c(O)c1	Lmaj promast 95.9
N#Cc1c(N)n(-c2ccc(N)cc2)c2nc3ccccc3nc12	none (no result: DTT redox prof, G6PDH counter, Diaphorase act, Diaph inh CS, Lmaj promast)
CCOC(=O)c1c(C)[nH]c(C(=O)Nc2cc(OCC)c(N3CCOCC3)cc2OCC)c1C	none (no result: DTT redox prof, G6PDH counter, Diaphorase act, Diaph inh CS, Lmaj promast)
CC1CCCN(CCC(=O)Nc2ccc(Br)cc2)C1 (stereo not drawn)	Lmaj promast 53
Cc1ccc(C(=O)NCC(=O)OCC(=O)Nc2cc(S(=O)(=O)N3CCOCC3)ccc2Cl)s1	none (no result: DTT redox prof, G6PDH counter, Diaphorase act, Diaph inh CS, Lmaj promast)
c1cc(CNC2C3CC4CC(C3)CC2C4)ccn1 (stereo not drawn)	Lmaj promast 82.8
CCOc1ccc(/C=C2\CCC(C3CCCC3)C2=O)cc1 (stereo not drawn)	none (no result: DTT redox prof, G6PDH counter, Diaphorase act, Diaph inh CS, Lmaj promast)
CCOc1cc(CNc2ccc(Br)cc2)cc(Br)c1OCC(=O)NC(C)(C)C	none
Cc1ccc(-c2nnn(CC(=O)N(c3ccccc3F)C(C(=O)NCC3CCCO3)c3c[nH]c4ccccc34)n2)cc1 (stereo not drawn)	Lmaj promast 88
O=C(OCc1ccc2c(c1)OCO2)c1ccc(S(=O)(=O)N2CCCC2)cc1	none
CC(C)NC(=O)Nc1ccc2c(c1)C(=O)N([C@H](C)CO)C[C@H](C)[C@@H](CN(C)Cc1ccc3c(c1)OCO3)OCCCC[C@@H](C)O2	none (no result: DTT redox prof, G6PDH counter, Diaphorase act, Diaph inh CS, Lmaj promast)
O=C(O)c1ccccc1C(=O)c1ccc2c(c1)N(Cc1ccc(Cl)c(Cl)c1)C(=O)CO2	Lmaj promast 100
O=C(O)C1C2CCC(O2)C1C(=O)Nc1ccc(O)cc1 (stereo not drawn)	none
O=C(CC1C(=O)NCCN1Cc1ccccc1)NC1CCCCC1 (stereo not drawn)	none (no result: DTT redox prof, G6PDH counter, Diaphorase act, Diaph inh CS, Lmaj promast)
CC1CCCN(CCC(=O)Nc2ccccc2)C1 (stereo not drawn)	none
CC(C)COP(=O)(OCC(C)C)C(Nc1ccccc1)c1ccc(F)cc1 (stereo not drawn)	Lmaj promast 93
CCOC(=O)C1=C(C(=O)OCC)N(CC2CCCCC2)CCC1=O	none (no result: DTT redox prof, G6PDH counter, Diaphorase act, Diaph inh CS, Lmaj promast)
CN([C@@H](Cc1ccc(OS(=O)(=O)c2cccc3cnccc23)cc1)C(=O)N1CCN(c2ccccc2)CC1)S(=O)(=O)c1cccc2cnccc12	Lmaj promast 98.2
CCN(CC)P(=O)(Nc1ccc(C)cc1Br)c1ccc(N(C)C)cc1NC(=O)c1ccco1 (stereo not drawn)	Lmaj promast 65
Cc1ccc(OCc2ccc(Br)cc2)c([N+](=O)[O-])n1	none (no result: PfGluPho inh)
CC(/C=C1\N=C(SCc2ccccc2)SC1=O)=C\c1ccccc1	none
O=C(Nc1ccccc1N1CCCC1)c1ccc(Br)o1	none
O=C(NCc1ccco1)C1CCC(CNS(=O)(=O)c2cccc3cccnc23)CC1 (stereo not drawn)	none
CC1CN(CC(O)COc2ccccc2C(C)(C)C)CC(C)O1 (stereo not drawn)	Lmaj promast 92.3
O=c1n(Cc2ccccc2Cl)c2sc3c(c2c2ncnn12)CCCC3	none (no result: DTT redox prof, Lmaj promast)
CCc1cccc2c(C(=O)CCl)c[nH]c12	Lmaj promast 58
CCN(CC)S(=O)(=O)c1cccc(NC(=O)c2cc3ccccc3o2)c1	Lmaj promast 81
COc1ccc2c(C)cc(N3CCCCCC3)nc2c1	Lmaj promast 61
CCOC(=O)c1c(CN(C)C)n(C)c2ccc(OC(C)=O)cc12	Lmaj promast 67
Cc1nn(Cc2ccccc2)c2sc(C(=O)N3CCN(Cc4ccc5c(c4)OCO5)CC3)cc12	Lmaj promast 74.9
COc1ccc(N(C(=O)c2snc(C(N)=O)c2N)C(CC(C)C)C(=O)NCC2CCCO2)cc1 (stereo not drawn)	none (no result: DTT redox prof, G6PDH counter, Diaphorase act, Diaph inh CS, Lmaj promast)
COc1cccc(/C=N/N2CCN(c3ccncc3S(=O)(=O)N3CCCCC3)CC2)c1	Lmaj promast 99
COc1ccc(C2=NN(C(C#N)c3ccc(OC)c(OC)c3)C(c3ccccc3)C2)cc1 (stereo not drawn)	Lmaj promast 100
O=C(CS(=O)(=O)c1ccccc1)Nc1nccs1	none (no result: DTT redox prof, G6PDH counter, Diaphorase act, Diaph inh CS, Lmaj promast)
Nc1nnc(-c2ccco2)s1	none
Cc1cccc(N2CCC(N3CCN(C4CCCCC4)C(CCO)C3)CC2)c1C (stereo not drawn)	Lmaj promast 88
COc1ccc(OC)c(N2Cc3cc(C)c(C)cc3C2)c1	Lmaj promast 86
